According to ChEMBL document CHEMBL1125643, “N-(5-fluorobenzothiazol-2-yl)-2-guanidinothiazole-4-carboxamide. A novel, systemically active antitumor agent effective against 3LL Lewis lung carcinoma” (J Med Chem, 1991):
Values joined by “and” are separate entries in the source; they are usually repeats but may differ in a detail not shown here. Equal entries are not always repeated.

What was measured:
[1] = Drug related lethality is percent animals in treated groups dying prior to first tumor related death in untreated groups measured in BDF1 mice after ip administration at 6.25 mg/kg dose; format: toxicity, organism-based; parameters: dose 6.25 mg/kg, route intraperitoneal; conditions: BDF1, mus sp., in vivo, read-out: Lethality
Procedure, shortened: (§1)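 Female BDF1 mice (18–20 g) were implanted in the lateral tail vein with 6×10^5 log-phase 3LL cells in 0.20 mL RPMI 1640 and then randomized, seven per group. Drug was dissolved in DMSO (20% of final volume) and diluted with sterile saline to a fine suspension. Mice received 200 μL ip daily from day 2 to day 9 (8 treatments) and were monitored daily. Lethality counted deaths before the first tumor-related control death.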

[2] = Drug related lethality is percent animals in treated groups dying prior to first tumor related death in untreated groups measured in BDF1 mice after po administration at 400 mg/kg dose; format: toxicity, organism-based; parameters: dose 400 mg/kg, route oral; conditions: BDF1, mus sp., in vivo, read-out: Lethality
Procedure, shortened: (§2)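 Female BDF1 mice (18–20 g) were implanted in the tail vein with 6×10^5 3LL cells in 0.20 mL RPMI 1640, seven per group. Drug was dissolved in DMSO (20% final) and diluted with saline to a fine suspension. Mice were dosed orally, 200 μL, from day 2 to day 9 (8 treatments). Lethality is the percentage of treated mice dying before the first tumor-related death among untreated controls.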

[3] = Drug related lethality is percent animals in treated groups dying prior to first tumor related death in untreated groups measured in BDF1 mice after po administration at 50 mg/kg dose; format: toxicity, organism-based; parameters: dose 50 mg/kg, route oral; conditions: BDF1, mus sp., in vivo, read-out: Lethality; procedure, shortened: as §2
Mus sp. [4] = assay: In vivo activity measured against 3LL metastasis in BDF1 mice after ip administration at 100 mg/kg dose, dosing on days 2-8 after tumor challenge; format: functional; conditions: route intraperitoneal
Procedure, shortened: (§3)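 Female BDF1 mice (18–20 g) given 6×10^5 log-phase 3LL cells iv via tail vein in 0.20 mL RPMI 1640, randomized, 7 per group. Drug freshly dissolved in DMSO (20% of final volume) and diluted with sterile saline to a fine suspension. Dosed 200 μL ip or po, 8 treatments from day 2. Survival monitored daily. %T/C = MST treated/MST control × 100, given as mean (s.e.) over repeat experiments.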

Mus sp. [5] = assay: In vivo activity measured against 3LL metastasis in BDF1 mice after ip administration at 12.5 mg/kg dose, dosing on days 2-8 after tumor challenge; format: functional; conditions: route intraperitoneal; procedure, shortened: as §3
Mus sp. [6] = assay: In vivo activity measured against 3LL metastasis in BDF1 mice after ip administration at 200 mg/kg dose, dosing on days 2-8 after tumor challenge; format: functional; conditions: route intraperitoneal; procedure, shortened: as §3
Mus sp. [7] = assay: In vivo activity measured against 3LL metastasis in BDF1 mice after ip administration at 25 mg/kg dose, dosing on days 2-8 after tumor challenge; format: functional; conditions: route intraperitoneal; procedure, shortened: as §3
[8] = Drug related lethality is percent animals in treated groups dying prior to first tumor related death in untreated groups measured in BDF1 mice after ip administration at 400 mg/kg dose; format: toxicity, organism-based; parameters: dose 400 mg/kg, route intraperitoneal; conditions: BDF1, mus sp., in vivo, read-out: Lethality; procedure, shortened: as §1
Mus sp. [9] = assay: In vivo activity measured against 3LL metastasis in BDF1 mice after ip administration at 50 mg/kg dose, dosing on days 2-8 after tumor challenge; format: functional; conditions: route intraperitoneal; procedure, shortened: as §3
Mus sp. [10] = assay: In vivo activity measured against 3LL metastasis in BDF1 mice after ip administration at 6.25 mg/kg dose, dosing on days 2-8 after tumor challenge; format: functional; conditions: route intraperitoneal; procedure, shortened: as §3
Mus sp. [11] = assay: In vivo activity measured against 3LL metastasis in BDF1 mice after po administration at 200 mg/kg dose, dosing on days 2-8 after tumor challenge; format: functional; procedure, shortened: as §3
Mus sp. [12] = assay: In vivo activity measured against 3LL metastasis in BDF1 mice after po administration at 25 mg/kg dose, dosing on days 2-8 after tumor challenge; format: functional; procedure, shortened: as §3
[13] = Drug related lethality is percent animals in treated groups dying prior to first tumor related death in untreated groups measured in BDF1 mice after po administration at 100 mg/kg dose; format: toxicity, organism-based; parameters: dose 100 mg/kg, route oral; conditions: BDF1, mus sp., in vivo, read-out: Lethality; procedure, shortened: as §2
[14] = Drug related lethality is percent animals in treated groups dying prior to first tumor related death in untreated groups measured in BDF1 mice after po administration at 12.5 mg/kg dose; format: toxicity, organism-based; parameters: dose 12.5 mg/kg, route oral; conditions: BDF1, mus sp., in vivo, read-out: Lethality; procedure, shortened: as §2
[15] = Drug related lethality is percent animals in treated groups dying prior to first tumor related death in untreated groups measured in BDF1 mice after po administration at 200 mg/kg dose; format: toxicity, organism-based; parameters: dose 200 mg/kg, route oral; conditions: BDF1, mus sp., in vivo, read-out: Lethality; procedure, shortened: as §2
[16] = Drug related lethality is percent animals in treated groups dying prior to first tumor related death in untreated groups measured in BDF1 mice after po administration at 25 mg/kg dose; format: toxicity, organism-based; parameters: dose 25 mg/kg, route oral; conditions: BDF1, mus sp., in vivo, read-out: Lethality; procedure, shortened: as §2
[17] = Drug related lethality is percent animals in treated groups dying prior to first tumor related death in untreated groups measured in BDF1 mice after ip administration at 100 mg/kg dose; format: toxicity, organism-based; parameters: dose 100 mg/kg, route intraperitoneal; conditions: BDF1, mus sp., in vivo, read-out: Lethality; procedure, shortened: as §1
[18] = Drug related lethality is percent animals in treated groups dying prior to first tumor related death in untreated groups measured in BDF1 mice after ip administration at 12.5 mg/kg dose; format: toxicity, organism-based; parameters: dose 12.5 mg/kg, route intraperitoneal; conditions: BDF1, mus sp., in vivo, read-out: Lethality; procedure, shortened: as §1
[19] = Drug related lethality is percent animals in treated groups dying prior to first tumor related death in untreated groups measured in BDF1 mice after ip administration at 200 mg/kg dose; format: toxicity, organism-based; parameters: dose 200 mg/kg, route intraperitoneal; conditions: BDF1, mus sp., in vivo, read-out: Lethality; procedure, shortened: as §1
[20] = Drug related lethality is percent animals in treated groups dying prior to first tumor related death in untreated groups measured in BDF1 mice after ip administration at 25 mg/kg dose; format: toxicity, organism-based; parameters: dose 25 mg/kg, route intraperitoneal; conditions: BDF1, mus sp., in vivo, read-out: Lethality; procedure, shortened: as §1
Mus sp. [21] = assay: In vivo activity measured against 3LL metastasis in BDF1 mice after po administration at 50 mg/kg dose, dosing on days 2-8 after tumor challenge; format: functional; procedure, shortened: as §3
Mus sp. [22] = assay: In vivo activity was measured against 3LL metastasis in BDF1 mice after po administration at 100 mg/kg dose, dosing on days 2-8 after tumor challenge; format: functional; procedure, shortened: as §3
[23] = Drug related lethality is percent animals in treated groups dying prior to first tumor related death in untreated groups measured in BDF1 mice after ip administration at 50 mg/kg dose; format: toxicity, organism-based; parameters: dose 50 mg/kg, route intraperitoneal; conditions: BDF1, mus sp., in vivo, read-out: Lethality; procedure, shortened: as §1
[24] = Drug related lethality is percent animals in treated groups dying prior to first tumor related death in untreated groups measured in BDF1 mice after ip administration at 400 mg/kg dose days 3 after tumor challenge; conditions: BDF1, mus sp., in vivo
[25] = Drug related lethality is percent animals in treated groups dying prior to first tumor related death in untreated groups measured in BDF1 mice after ip administration at 300 mg/kg dose days 3 after tumor challenge; conditions: BDF1, mus sp., in vivo
[26] = Drug related lethality is percent animals in treated groups dying prior to first tumor related death in untreated groups measured in BDF1 mice after ip administration at 8 mg/kg dose days 3,7,11 after tumor challenge; format: toxicity, organism-based; parameters: dose 8 mg/kg, route intraperitoneal; conditions: BDF1, mus sp., in vivo, read-out: Lethality
Mus sp. [27] = assay: In vivo activity measured against 3LL metastasis in BDF1 mice after ip administration at 16 mg/kg dose, dosing on days 3,7,11 after tumor challenge; format: functional; conditions: route intraperitoneal
Mus sp. [28] = assay: In vivo activity measured against 3LL metastasis in BDF1 mice after ip administration at 8 mg/kg dose, dosing on days 3,7,11 after tumor challenge; format: functional; conditions: route intraperitoneal
Mus sp. [29] = assay: In vivo activity measured against 3LL metastasis in BDF1 mice after ip administration at 32 mg/kg dose, dosing on days 3,7,11 after tumor challenge; format: functional; conditions: route intraperitoneal
[30] = Drug related lethality is percent animals in treated groups dying prior to first tumor related death in untreated groups measured in BDF1 mice after ip administration at 16 mg/kg dose days 3,7,11 after tumor challenge; format: toxicity, organism-based; parameters: dose 16 mg/kg, route intraperitoneal; conditions: BDF1, mus sp., in vivo, read-out: Lethality
[31] = Drug related lethality is percent animals in treated groups dying prior to first tumor related death in untreated groups measured in BDF1 mice after ip administration at 32 mg/kg dose days 3,7,11 after tumor challenge; format: toxicity, organism-based; parameters: dose 32 mg/kg, route intraperitoneal; conditions: BDF1, mus sp., in vivo, read-out: Lethality
Mus sp. [32] = assay: Drug related lethality is percent animals in treated groups dying prior to first tumor related death in untreated groups measured in BDF1 mice after ip administration at 5 mg/kg dose 3 days after tumor challenge; format: toxicity, organism-based; parameters: dose 5 mg/kg, route intraperitoneal; conditions: in vivo, 72 h
Mus sp. [33] = assay: Drug related lethality is percent animals in treated groups dying prior to first tumor related death in untreated groups measured in BDF1 mice after ip administration at 10 mg/kg dose 3 days after tumor challenge; format: toxicity, organism-based; parameters: dose 10 mg/kg, route intraperitoneal; conditions: in vivo, 72 h

Work on `N=C(N)Nc1nc(C(=O)Nc2nc3cc(F)ccc3s2)cs1` yielded a mortality [1] of 0%, a mortality [2] of 45.7% and a mortality [3] of 2%. For the same molecule, the T/C (Mus sp. [4]) was 160.7%, the T/C (Mus sp. [5]) was 149.3% and the T/C (Mus sp. [6]) was 179.7%. It also gave a T/C (Mus sp. [7]) of 153.8%, a mortality [8] of 42.9% and a T/C (Mus sp. [9]) of 153%. The T/C (Mus sp. [10]) was 112.7%, the T/C (Mus sp. [11]) was 119% and 150.3% and the T/C (Mus sp. [12]) was 127%. It also gave a mortality [13] of 5.7%, a mortality [14] of 0% and a mortality [15] of 22.7%. The mortality [16] was 1.78%, the mortality [17] was 0% and the mortality [18] was 0%. The mortality [19] was 14.3%, the mortality [20] was 0% and the T/C (Mus sp. [21]) was 140.4%. It also gave a T/C (Mus sp. [22]) of 157.7% and a mortality [23] of 0.43%.

In the case of `O=P1(N(CCCl)CCCl)NCCCO1` (stereo not drawn) [CYCLOPHOSPHAMIDE ANHYDROUS], the mortality [24] is reported as 14% and the mortality [25] is reported as 0%.

`COc1cc([C@@H]2c3cc4c(cc3[C@@H](O[C@@H]3O[C@@H]5CO[C@@H](C)O[C@H]5[C@H](O)[C@H]3O)[C@H]3COC(=O)[C@H]23)OCO4)cc(OC)c1O` [ETOPOSIDE] showed a mortality [26] of 0%, a T/C (Mus sp. [27]) of 128% and a T/C (Mus sp. [28]) of 118%. The T/C (Mus sp. [29]) was 130%, the mortality [30] was 0% and the mortality [31] was 7%.

CISPLATIN gave a Lethality (Mus sp. [32]) of 0% and a Lethality (Mus sp. [33]) of 0%.
